IDH1 mut inh – IDH1 R132H (human) inhibition; inhibition, % at 10 µM; 70,000 tested, 0.18% active; IDH1 R132H reductase, diaphorase/resazurin fluorescence, 60 min; O75874; in the data active = inhibition above about 34%; inconclusive = no clear call, values can overlap the other calls; inactive = below about 11%
T cruzi growth-1 – inhibitors of T. cruzi proliferation | T. cruzi beta-gal in NIH3T3, GalScreen luminescence, 90 h | inhibition, % at 8.34 µM | AID 624255 | 77,000 tested, 5.9% active;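 active = mean inhibition above about 93%, with at least 55% of replicates each passing it, limit read from the data, passing the limit was not always enough; inconclusive = only one of those two conditions holds; inactive = neither condition holds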
GASC1 inh – blocks human GASC-1 (KDM4C) demethylase activity; GST-KDM4C 2-372, H3K9me3 peptide, LANCE TR-FRET; inhibition, % at 12.5 µM; 96,000 tested, 0.15% active; AID 720574;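 active = mean replicate inhibition above about 25%, with at least 55% of replicates also reaching it, limit read from the data, passing the limit was not always enough; inconclusive = only one of those two conditions met; inactive = neither condition met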
Target sequence (Q9H3R0 2-372 limits assumed): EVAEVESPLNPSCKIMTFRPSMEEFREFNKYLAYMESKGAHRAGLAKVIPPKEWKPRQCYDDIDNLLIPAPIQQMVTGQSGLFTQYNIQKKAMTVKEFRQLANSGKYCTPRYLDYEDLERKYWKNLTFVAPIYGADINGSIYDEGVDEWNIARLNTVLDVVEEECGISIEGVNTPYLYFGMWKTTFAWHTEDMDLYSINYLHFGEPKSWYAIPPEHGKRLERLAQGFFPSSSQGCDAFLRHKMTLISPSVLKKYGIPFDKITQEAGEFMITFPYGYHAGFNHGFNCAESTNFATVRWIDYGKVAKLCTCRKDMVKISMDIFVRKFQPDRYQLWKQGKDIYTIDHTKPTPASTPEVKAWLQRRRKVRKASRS
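Material: GST-tagged GASC-1 (JMJD2C) catalytic fragment, aa 2-372. Input: enzyme final amount 10 nM. Medium: HEPES buffer, pH 7.5, plus ascorbate. Reagent: H3K9me3 peptide substrate, Fe(II), 2-oxoglutarate. Doses: single dose. Times: reaction 30 min RT, detection step 1 h RT. Measured by: LANCE TR-FRET. Evaluation: Fall in 671/618 emission ratio as inhibition.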
Pf Dd2 inh – inhibitors of Plasmodium falciparum Dd2 growth; AID 1159554; 94,000 tested, 2.3% active; activity change, % at 10 µM; P. falciparum Dd2 growth, SYBR Green, 72 h; hits give low values; in the data active = activity change below about -80%; inconclusive = no clear call, values can overlap the other calls
T cruzi growth-2 – blocks T. cruzi growth in NIH3T3 host cells. shares compounds with T cruzi growth-1. T. cruzi beta-gal in NIH3T3, GalScreen luminescence, 90 h. inhibition, % at 8.35 µM. 5,600 tested, 72% active. AID 651739;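 active = mean replicate inhibition above about 95% and at least 55% of replicates individually reaching it, limit read from the data; inconclusive = only one of the two criteria is met; inactive = neither criterion is met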
T cruzi growth-3 – inhibitors of T. cruzi proliferation. shares compounds with T cruzi growth-1. T. cruzi beta-gal in NIH3T3, GalScreen luminescence, 90 h. inhibition, % at 2.09 µM. 5,600 tested, 21% active. AID 651740;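 active = mean inhibition above about 95%, with at least 55% of replicates also reaching it, limit read from the data; inconclusive = meets just one of the two conditions; inactive = meets neither condition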
3T3 cytotox – cytotoxicity in mouse NIH/3T3 fibroblasts. shares compounds with T cruzi growth-1. NIH/3T3 viability, CellTiter-Glo ATP luminescence, 90 h. cytotoxicity (signal decrease), % at 8.35 µM. 5,600 tested, 14% active;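 active = mean signal decrease across replicates above about 35% based on untreated-well scatter, with enough replicates individually passing, limit read from the data; inconclusive = no rule stated though some were filed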
NIH3T3 tox 2 – NIH/3T3 (mouse) viability loss; shares compounds with T cruzi growth-1; NIH/3T3 viability, CellTiter-Glo ATP luminescence, 90 h; inhibition, % at 24.9 µM; 5,600 tested, 56% active; AID 651744;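 active = mean loss of cell viability signal at or above a set limit, and enough replicates individually reaching it; inconclusive = meets only the mean limit or only the replicate share; inactive = meets neither condition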
Hits are given with their value; – = inactive; ? = inconclusive; · = not tested or not shown. In the library only some 5.8% were active in any assay of this set; here they are far more common.

SMILES	IDH1 mut inh	T cruzi growth-1	GASC1 inh	Pf Dd2 inh	T cruzi growth-2	T cruzi growth-3	3T3 cytotox	NIH3T3 tox 2
C[C@@H]1CCCCO[C@@H](CN(C)C(=O)Nc2cccc3ccccc23)[C@@H](C)CN([C@@H](C)CO)C(=O)c2cc(NS(=O)(=O)c3ccc(Cl)cc3)ccc2O1	·	99	–	–	103	–	–	–
N#C[C@H]1[C@H](c2ccc(C#Cc3cccc(F)c3)cc2)[C@@H](CO)N1C(=O)C1CC1	·	102	–	–	104	–	–	–
Cc1ccc(S(=O)(=O)Nc2ccc3c(c2)C(=O)N([C@H](C)CO)C[C@@H](C)[C@H](CN(C)C(=O)Nc2ccc(F)cc2)OCCCC[C@H](C)O3)cc1	–	100	–	–	106	–	–	–
O=C(C1CC1)N1CC[C@@H]2[C@H]1c1cc(-c3cccc(F)c3)ccc1N[C@@H]2CO	·	115	–	–	105	103	–	28
C[C@H](CO)N1C[C@H](C)[C@@H](CN(C)S(=O)(=O)c2ccc(Cl)cc2)OCCCC[C@H](C)Oc2ccc(NC(=O)c3ccccc3)cc2C1=O	·	–	–	–	·	·	·	·
Cc1ccccc1S(=O)(=O)N1[C@H](C#N)[C@H](c2ccc(-c3ccccc3)cc2)[C@H]1CO	·	103	–	–	98	–	41	47
O=C(Cc1coc2ccc3ccccc3c12)Nc1cccnc1	–	·	·	·	·	·	·	·
Cc1ccc(S(=O)(=O)N2C(=O)CCC2C(=O)Nc2ccc(Cl)c(Cl)c2)cc1 (stereo not given)	–	·	·	·	·	·	·	·
C[C@@H]1CN([C@@H](C)CO)S(=O)(=O)c2ccc(C#Cc3ccccc3)cc2O[C@H]1CN(C)C(=O)Nc1ccc2c(c1)OCO2	·	132.4	–	–	97.6	–	?	44.9
CC(C)NC(=O)N(C)C[C@H]1Oc2cc(-c3ccncc3)ccc2S(=O)(=O)N([C@H](C)CO)C[C@@H]1C	–	107.0	–	–	–	–	–	–
C[C@@H]1CCCCO[C@@H](CN(C)Cc2ccc(Cl)c(Cl)c2)[C@@H](C)CN([C@@H](C)CO)C(=O)c2cc(NC(=O)Cc3ccccc3)ccc2O1	–	98	–	–	106	–	–	–
C[C@H]1CN([C@@H](C)CO)C(=O)c2c(c3ccccc3n2C)-c2ccccc2CO[C@H]1CN(C)Cc1ccc(C(F)(F)F)cc1	·	·	–	?	·	·	·	·
COc1ccc(NC(=O)N2CCCCN3[C@H](CO)[C@@H](c4ccc(C#Cc5ccccn5)cc4)[C@@H]3C2)cc1	·	?	–	–	111.2	–	–	–
O=C(NC1CCC1)[C@@H]1[C@@H](CO)[C@@H]2Cn3c(ccc(-c4ccc(F)cc4)c3=O)[C@H]1N2Cc1cocn1	·	·	–	–	·	·	·	·
Cc1ccc(S(=O)(=O)N(C)C[C@H]2OCCCC[C@@H](C)Oc3ccc(NC(=O)C4CCCCC4)cc3C(=O)N([C@@H](C)CO)C[C@@H]2C)cc1	·	–	–	–	·	·	·	·
C[C@@H]1CN([C@@H](C)CO)S(=O)(=O)c2ccc(C#CCN(C)C)cc2O[C@H]1CN(C)Cc1ccccc1F	–	116	–	–	?	–	51	105
CC(C)C(NS(=O)(=O)c1ccccc1F)C(=O)O (stereo not given)	–	·	·	·	·	·	·	·
CC1(C)CC(n2c(SCC(N)=O)nc3c(c2=O)C2(CCCC2)Cc2ccccc2-3)CCO1 (stereo not given)	–	·	·	·	·	·	·	·
COc1ccc(-c2ccc3c(c2)O[C@H](CN(C)C(=O)Nc2ccccc2F)[C@@H](C)CN([C@@H](C)CO)S3(=O)=O)cc1	–	98	–	–	108	–	–	58
CO[C@@H](CN(C)S(=O)(=O)c1ccc(F)cc1)[C@@H](C)CN([C@@H](C)CO)S(=O)(=O)c1cccc(Cl)c1	–	109	–	–	–	–	–	53
COc1ccc([C@H]2OC[C@H]3[C@@H]2CO[C@@H]3c2ccc(O[C@@H]3O[C@H](CO)C(O)[C@H](O)[C@H]3O)c(OC)c2)cc1OC (stereo not given in full)	–	·	·	·	·	·	·	·
C[C@H](CO)N1C[C@H](C)[C@H](CN(C)S(=O)(=O)c2ccc(Cl)cc2)Oc2c(NC(=O)CCCCCC(=O)Nc3ccccc3N)cccc2C1=O	·	106	–	-81	114	–	–	–
C[C@@H]1CN([C@H](C)CO)C(=O)c2cccc(NC(=O)Nc3ccc(C(F)(F)F)cc3)c2O[C@@H]1CN(C)Cc1ccc(-c2ccccc2)cc1	–	?	–	–	109.6	–	–	103.5
O=C(C[C@@H]1C[C@H]2c3cc(NC(=O)Nc4ccccc4F)ccc3O[C@H]2[C@H](CO)O1)NCc1ccc(Oc2ccccc2)cc1	–	106.5	–	–	–	–	–	78.1
CCCNC(=O)C[C@H]1C[C@@H]2c3cc(NC(=O)Nc4ccc(OC)cc4)ccc3O[C@@H]2[C@H](CO)O1	–	–	–	–	·	·	·	·
SMILES	IDH1 mut inh	T cruzi growth-1	GASC1 inh	Pf Dd2 inh	T cruzi growth-2	T cruzi growth-3	3T3 cytotox	NIH3T3 tox 2
COc1ccc(NC(=O)Nc2ccc3c(c2)C(=O)N([C@@H](C)CO)C[C@@H](C)[C@H](CN(C)C(=O)Nc2ccc(C(F)(F)F)cc2)OCCCC[C@@H](C)O3)cc1	–	114	–	–	109	109	–	–
O=C(c1ccc(F)cc1)N1CC[C@H]2[C@H](CO)Nc3ccc(C#Cc4ccccc4F)cc3[C@H]21	·	·	–	–	·	·	·	·
O=S(=O)(c1ccccc1F)N1CCCCN2[C@H](C1)[C@@H](c1ccc(-c3cccnc3)cc1)[C@@H]2CO	·	–	–	–	·	·	·	·
O=C(C[C@H]1CC[C@H]2[C@@H](COC[C@H](O)CN2Cc2ccc(Oc3ccccc3)cc2)O1)Nc1nccs1	·	191	–	–	103	–	–	–
COc1ccc(NC(=O)Nc2ccc3c(c2)C(=O)N([C@H](C)CO)C[C@H](C)[C@H](CN(C)S(=O)(=O)c2cccs2)OCCCC[C@H](C)O3)cc1	–	103	–	–	107	–	–	30
CCc1csc(N2[C@H](C#N)[C@@H](c3ccc(-c4ccc(F)cc4)cc3)[C@H]2CO)n1	·	106.0	–	–	105.6	98.5	–	?
Cc1ccc(-c2ccc3c(c2)O[C@@H](CN(C)C(=O)NC(C)C)[C@H](C)CN([C@@H](C)CO)S3(=O)=O)cc1	–	–	–	–	·	·	·	·
C[C@H](CO)N1C[C@H](C)[C@H](CN(C)CC2CC2)Oc2cc(-c3ccccc3)ccc2S1(=O)=O	–	–	–	–	·	·	·	·
C[C@H]1CN([C@@H](C)CO)C(=O)c2cccc(NC(=O)CCCCCC(=O)Nc3ccccc3N)c2O[C@@H]1CN(C)Cc1ccncc1	–	·	–	–	·	·	·	·
COCC#Cc1ccc2c(c1)O[C@@H](CN(C)CC1CCCC1)[C@H](C)CN([C@@H](C)CO)S2(=O)=O	–	106.3	–	?	95.8	–	–	104.3
CC(C)NC(=O)N1[C@H](C#N)[C@H](c2ccc(C#CC3CCCC3)cc2)[C@H]1CO	·	101.5	–	–	102.9	100.9	–	–
CCCNC(=O)N(C)C[C@H]1Oc2cc(-c3cccnc3)ccc2S(=O)(=O)N([C@@H](C)CO)C[C@@H]1C	–	?	–	–	?	–	–	–

Screens: PubChem, Broad Institute
